# Screens as filed in PubChem BioAssay.
# Only some compounds are listed: those with a hit (about 1.4% of all), similar ones and a draw of the others.
# FID counter: displaces DNA intercalator in HCV helicase counter-screen. DNA fluorescent intercalator displacement, fluorescence. inhibition, % at 7.9 µM. hit rate 0.17% among 290,000. AID 1845; in the data active means inhibition above about 37%;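 further: 0% = vehicle and 100% = reference compound; higher means more ethidium bromide displaced from hairpin DNA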
# PLC-gamma1 inh: blocks human PLC-gamma1 enzyme activity. AID 720700. P19174. inhibition, % at 12.2 µM. hit rate 0.84% among 370,000. purified PLC-gamma1, fluorogenic substrate, fluorescence
# PLCb3 inh: blocks human PLC-beta3 enzyme activity. hit rate 0.18% among 370,000. inhibition, % at 12.2 µM. Purified PLC-beta3, fluorogenic substrate, fluorescence. Q01970; in the data active means inhibition above about 11%;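 further: 0% = median of compound wells on plate and 100% = full blocker control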
# DDE Tn6 FP inh: disrupts Tn6 cyclic peptide binding to fibrin D-Dimer-E complex; P02675; Fibrin DD(E) TRITC-Tn6 fluorescence polarization displacement; inhibition, % at 8.3 µM; hit rate 0.21% among 370,000; AID 720509;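 active means inhibition above a per-campaign cutoff: mean of compounds within control limits plus 3 SD, cut at about 15% in these data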;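 further: 0% = median of all compound wells on the plate and 100% = blocking peptide control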
# DDE Tn7 FP inh: DD(E)-Tn7 binding inhibition, primary FP screen; P02675; FP displacement of FITC-Tn7 peptide from fibrin DD(E); 0% = median of compound wells per plate; inhibition, % at 8.3 µM; hit rate 0.13% among 370,000; AID 720508;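 active means inhibition above the mean of compounds falling within the control limits plus 3 SD of them, cut at about 14% in these data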;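 further: 0% = plate median of compound wells and 100% = 10 µM Aha-Tn7 peptide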
#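 assay system = human clot-derived fibrin DD(E) complex | quantity = Fibrin-DD(E) at 2 µM final | timing = 10 min preincubation, 3 h with tracer, room temperature | signal = fluorescence polarization | measure = percent inhibition | benchmarks = high control wells with 10 µM unlabelled Aha-Tn7 peptide (full inhibition) | replicates = singlicate testing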
# PLCg1 ctr: counter-screen for PLC-beta3 inhibitors: inhibitors of human PLC-gamma1; shares compounds with PLC-gamma1 inh; purified PLC-gamma1, fluorogenic substrate, fluorescence; inhibition, % at 12.3 µM; hit rate 3.1% among 3,300
# PLCb3 confirm: human PLC-beta3 inhibition, confirmation. shares compounds with PLC-gamma1 inh. inhibition, % at 12.3 µM. hit rate 1% among 3,300. purified PLC-beta3, fluorogenic substrate fluorescence. AID 743261; in the data active means inhibition above about 11%
# Starred values were filed as active, the others as inactive; / = no result given. Unless noted, no stated cut-off is given here; in the data, active means inhibition above about 9.5%; inactive means the rest.
SMILES,FID counter,PLC-gamma1 inh,PLCb3 inh,DDE Tn6 FP inh,DDE Tn7 FP inh,PLCg1 ctr,PLCb3 confirm
O=C(Oc1cccc(N2C(=O)CCC2=O)c1)C1CC(=O)N(c2ccc(Br)cc2)C1 (configuration not stated),-1,7,11*,1,-4,-3,3
C=CC[C@@H](CC(=O)N(CCO)Cc1ccccc1)C(=O)N[C@H](COC(=O)[C@@H](CC=C)CC(=O)OC(C)(C)C)Cc1c[nH]c2ccccc12,/,9.6*,9,0,-12,1,-9
O=C1c2ccccc2C(=O)N1CCCCN(C(=O)c1ccc([N+](=O)[O-])cc1)c1ccc(Cl)cc1,-22,12*,3,0,6,4,2
Cc1ccccc1NS(=O)(=O)c1ccc2[nH]cc(C(=O)N(C)Cc3ccco3)c(=O)c2c1,11,/,/,/,/,/,/
COc1ccc(-c2nn(-c3ccccc3)cc2C#N)cc1,-2,0,0,4,6,/,/
OCC[C@H]1C[C@@H](O)[C@H](O)[C@]2(CCc3ccccc3O2)O1,/,9,11*,-1,-1,-5,1
O=C1C2C3CCC(C3)C2C(=O)N1CNc1ccc(F)cc1 (configuration not stated),0,7,10,-1,7,/,/
Cc1ccsc1/C=N/NC(=O)C1CC(=O)N(c2ccccc2)C1 (configuration not stated),-15,3,11*,1,2,4,3
O=[N+]([O-])c1ccc(C2CC(c3ccccc3)=Nc3ccccc3S2)cc1 (configuration not stated),3,7,-3,-8,1,/,/
COc1ccc(Cl)cc1NC(=O)c1nnn(CC(=O)Nc2ccc(C)c(C)c2)c1N,-2,9.7*,-5,7,-5,-19,-18
CCOCCCNC(=O)c1cc(-c2ccc(Br)s2)nc2ccccc12,-22,-37,-46,4,2,/,/
COC(=O)c1ccn(C(=O)c2ccc(Cl)cc2)n1,-1,-153,-220,-1,1,/,/
COC(=O)[C@@H](NC(=O)Nc1cccc(Br)c1)C(C)C,-2,1,2,-1,5,/,/
Cc1ccc(CNC(=O)c2ccc(S(=O)(=O)N3CCCC3)cc2)cc1,/,1,3,9,-6,/,/
Cc1cc(=O)n2nc(N3CCCC(C(=O)NCc4ccccc4Br)C3)sc2n1 (configuration not stated),-27,12*,-7,-7,-4,-3,1
CCN1CCN(C(c2ccccc2)c2nnnn2C(C)(C)C)CC1 (configuration not stated),/,1,0,2,1,/,/
O=C1CCCCC1S(=O)(=O)c1ccccc1 (configuration not stated),0,-2,3,-6,-2,/,/
Cc1nnc(N/N=C/c2ccccc2F)n1N,-1,12*,1,6,-4,-4,-1
COC(=O)C1=C(C)N(C)C(=NCc2cc(OC)c(OC)c(OC)c2)NC1c1ccc(Cl)cc1 (configuration not stated),/,4,13*,7,-5,5,0
CCCC(=O)N1CCC1(C)C(=O)NS(=O)(=O)c1ccc(C)cc1 (configuration not stated),/,-1,0,8,6,/,/
COc1ccc(S(C)(=O)=O)cc1S(C)(=O)=O,-3,9.5*,8,5,3,-5,-2
